Published values from different studies.
Compare with care: the assays were run in different laboratories.
Target: Dual specificity mitogen-activated protein kinase kinase 2 (MAP2K2, Homo sapiens, UniProt P36507)

Compound | assay | conditions | endpoint | result
Cc1cc(O)c(-c2ccc([C@@H](C)CN(C)C)cc2)c2c1[nH]c(=O)c1sccc12 | enzyme activity, inhibitor | 0.1 µM | inhibition | 24.2%
C=CC(=O)N1CCC([C@@H]2CCNc3c(C(N)=O)c(-c4ccc(Oc5ccccc5)cc4)nn32)CC1 | enzyme activity, inhibitor | 1 µM | inhibition | 99%
CCCCC(=O)Nc1ccc(-c2ccc3ncn(CCC)c(=O)c3c2)cn1 | binding, competition with immobilised ligand | 0.5 µM | remaining binding | 68%
N#Cc1ccc(NC(=O)Nc2ccccc2)cc1 | cell-free assay, competition with immobilised ligand | 25 µM | remaining binding | 64%
CO[C@@H]1[C@H](N(C)C(=O)c2ccccc2)C[C@H]2O[C@]1(C)n1c3ccccc3c3c4c(c5c6ccccc6n2c5c31)C(=O)NC4 | enzyme activity, inhibitor | 1 µM | inhibition | 20%
CC(C)S(=O)(=O)c1ccc2nccc(Nc3ccc4sc(C5CCCC5)nc4c3)c2c1 | enzyme activity, inhibitor | 1 µM | activity vs control | 98%
CN1CCN(C(=O)c2ccc(NC(=O)Nc3ccc(N(C)c4ccnc(Nc5ccc(CS(C)(=O)=O)cc5)n4)cc3)cc2)CC1 | binding, competition with immobilised ligand | 1 µM | remaining binding | 40%
COc1ccc2oc(-c3ccc4nc(N)oc4c3)c/c(=N\c3ccccc3NC(=O)CCN)c2c1 | binding | 1 µM | remaining binding | 106%
C#Cc1cc(-c2cc(Nc3nc(N[C@@H](C)c4ccc(F)cn4)ncc3Cl)n[nH]2)ccc1C=O | enzyme activity, inhibitor | 0.2 µM | inhibition | 20.9%
COc1ccc2[nH]c3c4[nH]c5ccc(OC)cc5c4c4c(c3c2c1)C(=O)NC4=O | binding, competition with immobilised ligand | 1 µM | remaining binding | 59%
